ChEMBL document CHEMBL1268976, “Stereocontrolled facile synthesis and antimicrobial activity of oximes and oxime ethers of diversely substituted bispidines” (2010)
Converted amounts (≈) assume the structure as drawn.

Key:
Assay type in all cases: functional
Bacillus subtilis = test: Antibacterial activity against Bacillus subtilis by broth microdilution method
Procedure, shortened: (§1)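 In vitro broth microdilution following the NCCLS standard for bacteria (M7-A5). The test panel was Bacillus subtilis, Staphylococcus aureus, Klebsiella pneumoniae and Pseudomonas aeruginosa.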

Candida albicans = test: Antifungal activity against Candida albicans by broth microdilution method
Procedure, shortened: (§2)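 Fungal panel of Candida albicans, Candida parapsilosis, Aspergillus niger and Cryptococcus neoformans, tested in vitro by standard NCCLS broth microdilution. The yeast susceptibility reference cited is M27-A.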

Klebsiella pneumoniae [1] = test: Antibacterial activity against Klebsiella pneumoniae by broth microdilution method; procedure, shortened: as §1
Klebsiella pneumoniae [2] = test: Ratio of compound MIC90 to gentamicin MIC90 for Klebsiella pneumoniae
Aspergillus niger = test: Antifungal activity against Aspergillus niger by broth microdilution method; procedure, shortened: as §2
Candida parapsilosis = test: Antifungal activity against Candida parapsilosis by broth microdilution method; details: Lodderomyces parapsilosis; procedure, shortened: as §2
Pseudomonas aeruginosa [3] = test: Antibacterial activity against Pseudomonas aeruginosa by broth microdilution method; procedure, shortened: as §1
Cryptococcus neoformans = test: Antimicrobial activity against Cryptococcus neoformans by broth microdilution method; procedure, shortened: as §2
Staphylococcus aureus = test: Antibacterial activity against Staphylococcus aureus by broth microdilution method; procedure, shortened: as §1
Pseudomonas aeruginosa [4] = test: Ratio of gentamicin MIC90 to compound MIC90 for Pseudomonas aeruginosa

Row | MIC90 (Bacillus subtilis) [µg/mL] | MIC90 (Candida albicans) [µg/mL] | MIC90 (Klebsiella pneumoniae [1]) [µg/mL] | MIC90 (Aspergillus niger) [µg/mL] | MIC90 (Candida parapsilosis) [µg/mL] | MIC90 (Pseudomonas aeruginosa [3]) [µg/mL] | MIC90 (Cryptococcus neoformans) [µg/mL] | MIC90 (Staphylococcus aureus) [µg/mL] | Structure (SMILES) | Ratio (Klebsiella pneumoniae [2]) | Ratio (Pseudomonas aeruginosa [4])
1 | > 128 | > 128 | 16 (≈ 22.7 µM) | 16 (≈ 22.7 µM) | > 128 | 64 (≈ 90.7 µM) | 32 (≈ 45.3 µM) | > 128 | CCCOc1ccc(C2NC(c3ccc(OCCC)cc3)C3C(=NOC)C2C(c2ccc(OCCC)cc2)NC3c2ccc(OCCC)cc2)cc1 (stereo not drawn) | 8 | 
2 | 64 (≈ 97.3 µM) | 32 (≈ 48.6 µM) | 8 (≈ 12.2 µM) | 4 (≈ 6.08 µM) | 16 (≈ 24.3 µM) | 4 (≈ 6.08 µM) | 8 (≈ 12.2 µM) | > 128 | CON=C1C2C(c3ccc(SC)cc3)NC(c3ccc(SC)cc3)C1C(c1ccc(SC)cc1)NC2c1ccc(SC)cc1 (stereo not drawn) | 4 | 4
3 | 64 (≈ 121 µM) | 64 (≈ 121 µM) | 8 (≈ 15.1 µM) | 64 (≈ 121 µM) | 2 (≈ 3.78 µM) | 4 (≈ 7.55 µM) | > 128 | > 128 | CON=C1C2C(c3ccc(C)cc3)NC(c3ccc(C)cc3)C1C(c1ccc(C)cc1)NC2c1ccc(C)cc1 (stereo not drawn) | 4 | 4
4 | > 128 | 64 (≈ 124 µM) | > 128 | > 128 | 32 (≈ 62.1 µM) | 32 (≈ 62.1 µM) | > 128 | > 128 | Cc1ccc(C2NC(c3ccc(C)cc3)C3C(=NO)C2C(c2ccc(C)cc2)NC3c2ccc(C)cc2)cc1 (stereo not drawn) |  | 
5 | > 128 | > 128 | 64 (≈ 92.5 µM) | 32 (≈ 46.2 µM) | > 128 | 64 (≈ 92.5 µM) | 32 (≈ 46.2 µM) | > 128 | CCCOc1ccc(C2NC(c3ccc(OCCC)cc3)C3C(=NO)C2C(c2ccc(OCCC)cc2)NC3c2ccc(OCCC)cc2)cc1 (stereo not drawn) |  | 
6 | > 128 | 128 (≈ 270 µM) | > 128 | > 128 | > 128 | 128 (≈ 270 µM) | > 128 | > 128 | CON=C1C2C(c3ccccc3)NC(c3ccccc3)C1C(c1ccccc1)NC2c1ccccc1 (stereo not drawn) |  | 
7 | > 128 | > 128 | 32 (≈ 50.3 µM) | 16 (≈ 25.2 µM) | > 128 | 32 (≈ 50.3 µM) | 64 (≈ 101 µM) | > 128 | CCOc1ccc(C2NC(c3ccc(OCC)cc3)C3C(=NO)C2C(c2ccc(OCC)cc2)NC3c2ccc(OCC)cc2)cc1 (stereo not drawn) |  | 
8 | > 128 | 64 (≈ 76 µM) | > 128 | 128 (≈ 152 µM) | 128 (≈ 152 µM) | > 128 | > 128 | > 128 | CON=C1C2C(c3cccc(Oc4ccccc4)c3)NC(c3cccc(Oc4ccccc4)c3)C1C(c1cccc(Oc3ccccc3)c1)NC2c1cccc(Oc2ccccc2)c1 (stereo not drawn) |  | 
9 | > 128 | 16 (≈ 26.2 µM) | 4 (≈ 6.54 µM) | 2 (≈ 3.27 µM) | > 128 | 16 (≈ 26.2 µM) | 16 (≈ 26.2 µM) | 16 (≈ 26.2 µM) | CON=C1C2C(c3ccccc3Cl)NC(c3ccccc3Cl)C1C(c1ccccc1Cl)NC2c1ccccc1Cl (stereo not drawn) |  | 
10 | > 128 | > 128 | > 128 | 64 (≈ 110 µM) | > 128 | 128 (≈ 221 µM) | > 128 | > 128 | COc1cccc(C2NC(c3cccc(OC)c3)C3C(=NO)C2C(c2cccc(OC)c2)NC3c2cccc(OC)c2)c1 (stereo not drawn) |  | 
11 | > 128 | 16 (≈ 26.8 µM) | 32 (≈ 53.6 µM) | 8 (≈ 13.4 µM) | > 128 | 16 (≈ 26.8 µM) | 16 (≈ 26.8 µM) | 64 (≈ 107 µM) | ON=C1C2C(c3ccccc3Cl)NC(c3ccccc3Cl)C1C(c1ccccc1Cl)NC2c1ccccc1Cl (stereo not drawn) |  | 
12 | 128 (≈ 187 µM) | > 128 | 64 (≈ 93.6 µM) | 64 (≈ 93.6 µM) | 64 (≈ 93.6 µM) | > 128 | > 128 | > 128 | C=CCOc1ccc(C2NC(c3ccc(OCC=C)cc3)C3C(=NO)C2C(c2ccc(OCC=C)cc2)NC3c2ccc(OCC=C)cc2)cc1 (stereo not drawn) |  | 
13 | > 128 | > 128 | 32 (≈ 49.2 µM) | 8 (≈ 12.3 µM) | 128 (≈ 197 µM) | 32 (≈ 49.2 µM) | 16 (≈ 24.6 µM) | > 128 | CCOc1ccc(C2NC(c3ccc(OCC)cc3)C3C(=NOC)C2C(c2ccc(OCC)cc2)NC3c2ccc(OCC)cc2)cc1 (stereo not drawn) |  | 
14 | 128 (≈ 209 µM) | 4 (≈ 6.54 µM) | 4 (≈ 6.54 µM) | 16 (≈ 26.2 µM) | > 128 | 8 (≈ 13.1 µM) | > 128 | 32 (≈ 52.3 µM) | CON=C1C2C(c3ccc(Cl)cc3)NC(c3ccc(Cl)cc3)C1C(c1ccc(Cl)cc1)NC2c1ccc(Cl)cc1 (stereo not drawn) |  | 
15 | 64 (≈ 117 µM) | 2 (≈ 3.67 µM) | 16 (≈ 29.3 µM) | 2 (≈ 3.67 µM) | > 128 | 4 (≈ 7.33 µM) | 32 (≈ 58.7 µM) | 8 (≈ 14.7 µM) | CON=C1C2C(c3ccc(F)cc3)NC(c3ccc(F)cc3)C1C(c1ccc(F)cc1)NC2c1ccc(F)cc1 (stereo not drawn) |  | 
16 | > 128 | 128 (≈ 155 µM) | > 128 | > 128 | 128 (≈ 155 µM) | > 128 | > 128 | > 128 | ON=C1C2C(c3cccc(Oc4ccccc4)c3)NC(c3cccc(Oc4ccccc4)c3)C1C(c1cccc(Oc3ccccc3)c1)NC2c1cccc(Oc2ccccc2)c1 (stereo not drawn) |  | 
17 | > 128 | 64 (≈ 121 µM) | 16 (≈ 30.2 µM) | 64 (≈ 121 µM) | 8 (≈ 15.1 µM) | 16 (≈ 30.2 µM) | > 128 | > 128 | CON=C1C2C(c3ccccc3C)NC(c3ccccc3C)C1C(c1ccccc1C)NC2c1ccccc1C (stereo not drawn) | 8 | 
18 | 64 (≈ 108 µM) | 64 (≈ 108 µM) | 8 (≈ 13.5 µM) | 4 (≈ 6.74 µM) | 32 (≈ 53.9 µM) | 16 (≈ 26.9 µM) | 8 (≈ 13.5 µM) | > 128 | CON=C1C2C(c3ccccc3OC)NC(c3ccccc3OC)C1C(c1ccccc1OC)NC2c1ccccc1OC (stereo not drawn) | 4 | 
19 | > 128 | > 128 | > 128 | > 128 | 64 (≈ 112 µM) | 32 (≈ 56 µM) | > 128 | > 128 | CCc1ccc(C2NC(c3ccc(CC)cc3)C3C(=NO)C2C(c2ccc(CC)cc2)NC3c2ccc(CC)cc2)cc1 (stereo not drawn) |  | 
20 | > 128 | > 128 | > 128 | 16 (≈ 24.6 µM) | 64 (≈ 98.5 µM) | 32 (≈ 49.2 µM) | 16 (≈ 24.6 µM) | > 128 | CCOc1ccccc1C1NC(c2ccccc2OCC)C2C(=NOC)C1C(c1ccccc1OCC)NC2c1ccccc1OCC (stereo not drawn) |  | 
21 | > 128 | > 128 | > 128 | > 128 | > 128 | > 128 | > 128 | > 128 | ON=C1C2C(c3ccccc3Br)NC(c3ccccc3Br)C1C(c1ccccc1Br)NC2c1ccccc1Br (stereo not drawn) |  | 
22 | > 128 | > 128 | 64 (≈ 85.6 µM) | 32 (≈ 42.8 µM) | > 128 | 64 (≈ 85.6 µM) | 32 (≈ 42.8 µM) | > 128 | CCCCOc1ccc(C2NC(c3ccc(OCCCC)cc3)C3C(=NO)C2C(c2ccc(OCCCC)cc2)NC3c2ccc(OCCCC)cc2)cc1 (stereo not drawn) |  | 
23 | > 128 | > 128 | > 128 | 128 (≈ 145 µM) | > 128 | > 128 | > 128 | > 128 | ON=C1C2C(c3ccc(OCc4ccccc4)cc3)NC(c3ccc(OCc4ccccc4)cc3)C1C(c1ccc(OCc3ccccc3)cc1)NC2c1ccc(OCc2ccccc2)cc1 (stereo not drawn) |  | 
24 | > 128 | 64 (≈ 124 µM) | > 128 | 64 (≈ 124 µM) | 8 (≈ 15.5 µM) | 32 (≈ 62.1 µM) | > 128 | 128 (≈ 248 µM) | Cc1ccccc1C1NC(c2ccccc2C)C2C(=NO)C1C(c1ccccc1C)NC2c1ccccc1C (stereo not drawn) |  | 
25 | > 128 | > 128 | 64 (≈ 105 µM) | 64 (≈ 105 µM) | > 128 | > 128 | > 128 | > 128 | CON=C1C2C(c3cccc(Cl)c3)NC(c3cccc(Cl)c3)C1C(c1cccc(Cl)c1)NC2c1cccc(Cl)c1 (stereo not drawn) |  | 
26 | 128 (≈ 241 µM) | 32 (≈ 60.2 µM) | 64 (≈ 120 µM) | 64 (≈ 120 µM) | > 128 | 64 (≈ 120 µM) | > 128 | > 128 | ON=C1C2C(c3cccc(F)c3)NC(c3cccc(F)c3)C1C(c1cccc(F)c1)NC2c1cccc(F)c1 (stereo not drawn) |  | 
27 | > 128 | 128 (≈ 199 µM) | 128 (≈ 199 µM) | 128 (≈ 199 µM) | 8 (≈ 12.5 µM) | 16 (≈ 24.9 µM) | > 128 | 128 (≈ 199 µM) | CON=C1C2C(c3ccc(C(C)C)cc3)NC(c3ccc(C(C)C)cc3)C1C(c1ccc(C(C)C)cc1)NC2c1ccc(C(C)C)cc1 (stereo not drawn) |  | 
